Laboratory results as given in ChEMBL document CHEMBL3407388, “Synthesis, anticancer activity and molecular docking studies on a series of heterocyclic trans-cyanocombretastatin analogues as antitubulin agents” (2015).

Key:
Type in all cases: functional
[1] = system: M14; test: Cytotoxicity against human M14 cells assessed as growth inhibition after 48 hrs by SRB assay; conditions: M14, 48 h
Method in brief: (§1)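 NCI 60-cell panel; compounds passing a single-dose screen (10−5 M, 48 h) were tested at five 10-fold dilutions (10−4 to 10−8 M) with 48 h drug exposure. GI50 is the molar concentration giving 50% reduction in net cell growth relative to cell numbers on day 0.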

[2] = system: NCI-H23; test: Cytotoxicity against human NCI-H23 cells assessed as growth inhibition after 48 hrs by SRB assay; conditions: NCI-H23, 48 h; method in brief: as §1
[3] = system: SK-MEL-5; test: Cytotoxicity against human SK-MEL-5 cells assessed as growth inhibition after 48 hrs by SRB assay; conditions: SK-MEL-5, 48 h; method in brief: as §1
[4] = Cytotoxicity against human PC3 cells assessed as growth inhibition after 48 hrs by SRB assay; conditions: PC-3, 48 h; method in brief: as §1
[5] = system: BT-549; test: Cytotoxicity against human BT549 cells assessed as growth inhibition after 48 hrs by SRB assay; conditions: BT-549, 48 h; method in brief: as §1
[6] = system: LOX IMVI; test: Cytotoxicity against human LOXIMVI cells assessed as growth inhibition after 48 hrs by SRB assay; method in brief: as §1
[7] = system: MDA-MB-435; test: Cytotoxicity against human MDA-MB-435 cells assessed as growth inhibition after 48 hrs by SRB assay; conditions: MDA-MB-435, 48 h; method in brief: as §1
[8] = Cytotoxicity against human OVCAR3 cells assessed as growth inhibition after 48 hrs by SRB assay; conditions: OVCAR-3, 48 h; method in brief: as §1
[9] = Cytotoxicity against human UO31 cells assessed as growth inhibition after 48 hrs by SRB assay; conditions: UO-31, 48 h
[10] = system: U-251; test: Cytotoxicity against human U251 cells assessed as growth inhibition after 48 hrs by SRB assay; conditions: U-251, 48 h
[11] = system: TK-10; test: Cytotoxicity against human TK10 cells assessed as growth inhibition after 48 hrs by SRB assay; conditions: TK-10, 48 h
[12] = system: KM12; test: Cytotoxicity against human KM12 cells assessed as growth inhibition after 48 hrs by SRB assay; conditions: KM12, 48 h; method in brief: as §1
[13] = Cytotoxicity against human HCT116 cells assessed as growth inhibition after 48 hrs by SRB assay; conditions: HCT-116, 48 h; method in brief: as §1
[14] = system: RPMI-8226; test: Cytotoxicity against human RPMI8226 cells assessed as growth inhibition after 48 hrs by SRB assay; conditions: RPMI-8226, 48 h; method in brief: as §1
[15] = system: SF-268; test: Cytotoxicity against human SF268 cells assessed as growth inhibition after 48 hrs by SRB assay; conditions: SF-268, 48 h; method in brief: as §1
[16] = system: RXF 393; test: Cytotoxicity against human RXF393 cells assessed as growth inhibition after 48 hrs by SRB assay; conditions: RXF 393, 48 h; method in brief: as §1
[17] = system: A498; test: Cytotoxicity against human A498 cells assessed as growth inhibition after 48 hrs by SRB assay; conditions: A498, 48 h; method in brief: as §1
[18] = system: MCF7; test: Cytotoxicity against human MCF7 cells assessed as growth inhibition after 48 hrs by SRB assay; conditions: MCF7, 48 h; method in brief: as §1
[19] = system: SN12C; test: Cytotoxicity against human SN12C cells assessed as growth inhibition after 48 hrs by SRB assay; method in brief: as §1
[20] = system: HCC 2998; test: Cytotoxicity against human HCC2998 cells assessed as growth inhibition after 48 hrs by SRB assay; conditions: HCC 2998, 48 h; method in brief: as §1
[21] = system: SW-620; test: Cytotoxicity against human SW620 cells assessed as growth inhibition after 48 hrs by SRB assay; conditions: SW-620, 48 h
[22] = Cytotoxicity against human OVCAR4 cells assessed as growth inhibition after 48 hrs by SRB assay; conditions: OVCAR-4, 48 h; method in brief: as §1
[23] = system: MDA-MB-231; test: Cytotoxicity against human MDA-MB-231 cells assessed as growth inhibition after 48 hrs by SRB assay; conditions: MDA-MB-231, 48 h; method in brief: as §1
[24] = system: SF-295; test: Cytotoxicity against human SF295 cells assessed as growth inhibition after 48 hrs by SRB assay; conditions: SF-295, 48 h; method in brief: as §1
[25] = system: NCI-H460; test: Cytotoxicity against human NCI-H460 cells assessed as growth inhibition after 48 hrs by SRB assay; conditions: NCI-H460, 48 h; method in brief: as §1
[26] = Cytotoxicity against human NCI-ADR-RES cells assessed as growth inhibition after 48 hrs by SRB assay; method in brief: as §1
[27] = Cytotoxicity against human OVCAR8 cells assessed as growth inhibition after 48 hrs by SRB assay; conditions: OVCAR-8, 48 h; method in brief: as §1
[28] = system: DU-145; test: Cytotoxicity against human DU145 cells assessed as growth inhibition after 48 hrs by SRB assay; conditions: DU-145, 48 h; method in brief: as §1
[29] = Cytotoxicity against human UACC62 cells assessed as growth inhibition after 48 hrs by SRB assay; conditions: UACC-62, 48 h
[30] = system: CAKI-1; test: Cytotoxicity against human Caki1 cells assessed as growth inhibition after 48 hrs by SRB assay; conditions: CAKI-1, 48 h; method in brief: as §1
[31] = system: SNB-75; test: Cytotoxicity against human SNB75 cells assessed as growth inhibition after 48 hrs by SRB assay; conditions: SNB-75, 48 h
[32] = system: SK-OV-3; test: Cytotoxicity against human SKOV3 cells assessed as growth inhibition after 48 hrs by SRB assay; conditions: SK-OV-3, 48 h; method in brief: as §1
[33] = system: 786-0; test: Cytotoxicity against human 786-0 cells assessed as growth inhibition after 48 hrs by SRB assay; conditions: 786-0, 48 h; method in brief: as §1
[34] = system: SNB-19; test: Cytotoxicity against human SNB19 cells assessed as growth inhibition after 48 hrs by SRB assay; conditions: SNB-19, 48 h; method in brief: as §1
[35] = system: NCI-H226; test: Cytotoxicity against human NCI-H226 cells assessed as growth inhibition after 48 hrs by SRB assay; conditions: NCI-H226, 48 h; method in brief: as §1
[36] = system: HL-60(TB); test: Cytotoxicity against human HL-60(TB) cells assessed as growth inhibition after 48 hrs by SRB assay; conditions: HL-60, 48 h
Method in brief: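 NCI 60-cell panel, leukemia subpanel. Five-dose screen at 10-fold dilutions from 10−4 to 10−8 M with 48 h drug exposure. GI50 is the molar concentration giving 50% reduction in net cell growth compared with cell numbers on day 0.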

[37] = system: MOLT-4; test: Cytotoxicity against human MOLT4 cells assessed as growth inhibition after 48 hrs by SRB assay; conditions: MOLT-4, 48 h; method in brief: as §1
[38] = system: IGROV-1; test: Cytotoxicity against human IGROV1 cells assessed as growth inhibition after 48 hrs by SRB assay; conditions: IGROV-1, 48 h; method in brief: as §1
[39] = system: HT-29; test: Cytotoxicity against human HT-29 cells assessed as growth inhibition after 48 hrs by SRB assay; conditions: HT-29, 48 h; method in brief: as §1
[40] = Cytotoxicity against human HCT15 cells assessed as growth inhibition after 48 hrs by SRB assay; conditions: HCT-15, 48 h; method in brief: as §1
[41] = system: SF-539; test: Cytotoxicity against human SF539 cells assessed as growth inhibition after 48 hrs by SRB assay; conditions: SF-539, 48 h; method in brief: as §1
[42] = system: COLO 205; test: Cytotoxicity against human COLO205 cells assessed as growth inhibition after 48 hrs by SRB assay; conditions: COLO 205, 48 h; method in brief: as §1
[43] = Cytotoxicity against human OVCAR5 cells assessed as growth inhibition after 48 hrs by SRB assay; conditions: OVCAR-5, 48 h; method in brief: as §1

## COc1cc(/C(C#N)=C/c2cc3ccccc3n2Cc2ccc(C#N)cc2)cc(OC)c1OC
[1]
  GI50: 56 nM
[2]
  GI50: 246 nM
[3]
  GI50: 60 nM
[4]
  GI50: 105 nM
[5]
  GI50: 109 nM
[6]
  GI50: 90 nM
[7]
  GI50: 24 nM
[8]
  GI50: 42 nM
[9]
  GI50: 201 nM
[10]
  GI50: 44 nM
[11]
  GI50: 20.1 µM
[12]
  GI50: 47 nM
[13]
  GI50: 47 nM
[14]
  GI50: 199 nM
[15]
  GI50: 86 nM
[16]
  GI50: 55 nM
[17]
  GI50: 29 nM
[18]
  GI50: 39 nM
[19]
  GI50: 269 nM
[20]
  GI50: 265 nM
[21]
  GI50: 48 nM
[22]
  GI50: 0.672 µM
[23]
  GI50: 294 nM
[24]
  GI50: 37 nM
[25]
  GI50: 93 nM
[26]
  GI50: 73 nM
[27]
  GI50: 124 nM
[28]
  GI50: 207 nM
[29]
  GI50: 58 nM
[30]
  GI50: 35 nM
[31]
  GI50: 39 nM
[32]
  GI50: 87 nM
[33]
  GI50: 137 nM
[34]
  GI50: 85 nM
[35]
  GI50: 14.5 µM
[36]
  GI50: 31 nM
[37]
  GI50: 274 nM
[38]
  GI50: 183 nM
[39]
  GI50: 48 nM
[40]
  GI50: 89 nM
[41]
  GI50: 39 nM
[42]
  GI50: 97 nM
[43]
  GI50: 259 nM

## COc1cc(OC)cc(/C(C#N)=C/c2c[nH]c3ccccc23)c1
[1]
  GI50: 42 nM
[2]
  GI50: 256 nM
[3]
  GI50: 48 nM
[4]
  GI50: 75 nM
[5]
  GI50: 49 nM
[6]
  GI50: 78 nM
[7]
  GI50: 20 nM
[8]
  GI50: 31 nM
[9]
  GI50: 663 nM
[10]
  GI50: 45 nM
[11]
  GI50: 10.3 µM
[12]
  GI50: 40 nM
[13]
  GI50: 42 nM
[14]
  GI50: 65 nM
[15]
  GI50: 78 nM
[16]
  GI50: 83 nM
[17]
  GI50: 35 nM
[18]
  GI50: 41 nM
[19]
  GI50: 77 nM
[20]
  GI50: 207 nM
[21]
  GI50: 44 nM
[22]
  GI50: 3.52 µM
[23]
  GI50: 644 nM
[24]
  GI50: 45 nM
[25]
  GI50: 39 nM
[26]
  GI50: 33 nM
[27]
  GI50: 103 nM
[28]
  GI50: 130 nM
[29]
  GI50: 49 nM
[30]
  GI50: 35 nM
[31]
  GI50: 34 nM
[32]
  GI50: 117 nM
[33]
  GI50: 77 nM
[34]
  GI50: 62 nM
[35]
  GI50: 8.18 µM
[36]
  GI50: 31 nM
[37]
  GI50: 49 nM
[38]
  GI50: 347 nM
[39]
  GI50: 38 nM
[40]
  GI50: 53 nM
[41]
  GI50: 52 nM
[42]
  GI50: 47 nM
[43]
  GI50: 197 nM

## COc1cc(/C(C#N)=C/c2cc3ccccc3[nH]2)cc(OC)c1OC
[1]
  GI50: < 10 nM
[2]
  GI50: < 10 nM
[3]
  GI50: < 10 nM
[4]
  GI50: < 10 nM
[5]
  GI50: < 10 nM
[6]
  GI50: < 10 nM
[7]
  GI50: < 10 nM
[8]
  GI50: < 10 nM
[9]
  GI50: < 10 nM
[10]
  GI50: < 10 nM
[11]
  GI50: < 0.01 µM
[12]
  GI50: < 10 nM
[13]
  GI50: < 10 nM
[14]
  GI50: < 10 nM
[15]
  GI50: 15 nM
[16]
  GI50: < 10 nM
[17]
  GI50: < 10 nM
[18]
  GI50: 16 nM
[19]
  GI50: < 10 nM
[20]
  GI50: 18 nM
[21]
  GI50: < 10 nM
[22]
  GI50: 15.2 µM
[23]
  GI50: 14 nM
[24]
  GI50: < 10 nM
[25]
  GI50: < 10 nM
[26]
  GI50: < 10 nM
[27]
  GI50: < 10 nM
[28]
  GI50: < 10 nM
[29]
  GI50: < 10 nM
[30]
  GI50: < 10 nM
[31]
  GI50: < 10 nM
[32]
  GI50: < 10 nM
[33]
  GI50: < 10 nM
[34]
  GI50: < 10 nM
[35]
  GI50: < 0.01 µM
[36]
  GI50: < 10 nM
[37]
  GI50: 23 nM
[38]
  GI50: < 10 nM
[39]
  GI50: < 10 nM
[40]
  GI50: < 10 nM
[41]
  GI50: < 10 nM
[42]
  GI50: 16 nM
[43]
  GI50: 80 nM
